Results: ChEMBL document CHEMBL4725261, “Design, synthesis and evaluation of carbamate-linked uridyl-based inhibitors of human ST6Gal I” (Bioorg Med Chem, 2020)

molecular target: T1, Beta-galactoside alpha-2,6-sialyltransferase 1 (Rattus norvegicus, UniProt P13721); test: Inhibition of rat liver ST6Gal-1 by HPLC-based assay; conditions: not given
T1 sequence (P13721 whole entry): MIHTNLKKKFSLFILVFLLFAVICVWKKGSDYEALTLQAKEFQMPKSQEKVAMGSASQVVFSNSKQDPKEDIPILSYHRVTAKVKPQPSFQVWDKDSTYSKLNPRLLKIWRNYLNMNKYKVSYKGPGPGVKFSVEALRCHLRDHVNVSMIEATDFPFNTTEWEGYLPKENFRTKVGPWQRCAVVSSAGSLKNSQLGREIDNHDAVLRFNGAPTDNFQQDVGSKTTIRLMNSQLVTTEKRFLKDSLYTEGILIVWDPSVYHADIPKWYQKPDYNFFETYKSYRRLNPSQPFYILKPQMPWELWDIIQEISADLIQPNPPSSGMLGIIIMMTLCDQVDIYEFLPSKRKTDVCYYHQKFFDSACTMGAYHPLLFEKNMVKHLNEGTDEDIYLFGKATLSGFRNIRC

Ki [µM]	SMILES
0.029	CC(=O)N[C@H]1[C@@H](Oc2ccccc2)OC([C@@H](OP(=O)(O)OC[C@H]2O[C@@H](n3ccc(N)nc3=O)[C@H](O)[C@@H]2O)P(=O)(O)O)=C[C@@H]1O

system: MIA PaCa-2; test: Cytotoxicity against human MIA PaCa-2 cells assessed as reduction in cell viability at 200 uM after 24 to 48 hrs by MTS assay; assay type: cell-based; conditions: mia paca-2, 200 µM, time 24-48 hrs

SMILES	Activity
Nc1ccn([C@@H]2O[C@H](CNC(=O)OC(c3cccc(Oc4ccccc4)c3)P(=O)([O-])[O-])[C@@H](O)[C@H]2O)c(=O)n1.[Na+].[Na+] (stereo in doubt; 30-(s))	Non-Toxic
O=C(NC[C@H]1O[C@@H](n2ccc(=O)[nH]c2=O)[C@H](O)[C@@H]1O)OC(c1ccc(F)c(Oc2ccccc2)c1)P(=O)([O-])[O-].[Na+].[Na+] (stereo in doubt; 28b-(s))	Non-Toxic
COc1cccc(C(OC(=O)NC[C@H]2O[C@@H](n3ccc(=O)[nH]c3=O)[C@H](O)[C@@H]2O)P(=O)([O-])[O-])c1.[Na+].[Na+] (stereo in doubt; 28f-(s))	Non-Toxic
COc1ccc(C(OC(=O)NC[C@H]2O[C@@H](n3ccc(=O)[nH]c3=O)[C@H](O)[C@@H]2O)P(=O)([O-])[O-])cc1OC1CCCC1.[Na+].[Na+] (stereo in doubt; 28h-(s))	Non-Toxic
O=C(NC[C@H]1O[C@@H](n2ccc(=O)[nH]c2=O)[C@H](O)[C@@H]1O)OC(c1cc2ccccc2s1)P(=O)([O-])[O-].[Na+].[Na+] (stereo in doubt; 28k-(s))	Non-Toxic
O=C(NC[C@H]1O[C@@H](n2ccc(=O)[nH]c2=O)[C@H](O)[C@@H]1O)OC(c1cccc(F)c1)P(=O)([O-])[O-].[Na+].[Na+] (stereo in doubt; 28d-(s))	Non-Toxic
CCCOc1cccc(C(OC(=O)NC[C@H]2O[C@@H](n3ccc(=O)[nH]c3=O)[C@H](O)[C@@H]2O)P(=O)([O-])[O-])c1.[Na+].[Na+] (stereo in doubt; 28e-(s))	Non-Toxic
O=C(NC[C@H]1O[C@@H](n2ccc(=O)[nH]c2=O)[C@H](O)[C@@H]1O)OC(c1ccc(F)cc1)P(=O)([O-])[O-].[Na+].[Na+] (stereo in doubt; 28c-(s))	Non-Toxic
O=C(NC[C@H]1O[C@@H](n2ccc(=O)[nH]c2=O)[C@H](O)[C@@H]1O)OC(c1csc2ccccc12)P(=O)([O-])[O-].[Na+].[Na+] (stereo in doubt; 28l-(s))	Non-Toxic
O=C(NC[C@H]1O[C@@H](n2ccc(=O)[nH]c2=O)[C@H](O)[C@@H]1O)OC(c1ccc(OC2CCCC2)cc1)P(=O)([O-])[O-].[Na+].[Na+] (stereo in doubt; 28i-(s))	Non-Toxic
O=C(NC[C@H]1O[C@@H](n2ccc(=O)[nH]c2=O)[C@H](O)[C@@H]1O)OC(c1cccc(Oc2ccccc2)c1)P(=O)([O-])[O-].[Na+].[Na+] (stereo in doubt; 28a-(s))	Non-Toxic
O=C(NC[C@H]1O[C@@H](n2ccc(=O)[nH]c2=O)[C@H](O)[C@@H]1O)OC(c1ccccc1)P(=O)([O-])[O-].[Na+].[Na+] (stereo in doubt; 28j-(s))	Non-Toxic
COc1ccc(C(OC(=O)NC[C@H]2O[C@@H](n3ccc(=O)[nH]c3=O)[C@H](O)[C@@H]2O)P(=O)([O-])[O-])cc1.[Na+].[Na+] (stereo in doubt; 28g-(s))	Non-Toxic

molecular target: T2, Beta-galactoside alpha-2,6-sialyltransferase 1 (Homo sapiens, UniProt P15907); test: Inhibition of recombinant human N-terminal 6His-tagged ST6Gal-1 (Glu44 to Cys406 residues); conditions: not given
T2 sequence (P15907 whole entry): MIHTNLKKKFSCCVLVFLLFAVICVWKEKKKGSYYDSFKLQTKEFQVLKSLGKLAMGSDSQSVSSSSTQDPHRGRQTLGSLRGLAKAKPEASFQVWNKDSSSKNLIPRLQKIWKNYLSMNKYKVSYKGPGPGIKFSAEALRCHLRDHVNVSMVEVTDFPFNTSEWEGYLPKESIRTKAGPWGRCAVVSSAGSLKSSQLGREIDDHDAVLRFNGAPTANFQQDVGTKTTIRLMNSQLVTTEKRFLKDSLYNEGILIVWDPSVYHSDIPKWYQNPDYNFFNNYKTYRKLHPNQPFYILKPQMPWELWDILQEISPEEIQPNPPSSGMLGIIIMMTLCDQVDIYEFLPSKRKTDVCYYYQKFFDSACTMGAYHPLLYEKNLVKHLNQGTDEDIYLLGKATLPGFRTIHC
Method in brief: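 Recombinant human ST6Gal I activity was measured in a luminescence microplate assay, and inhibition was expressed as Ki.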

SMILES	Ki [µM]
CCCOc1cccc(C(OC(=O)NC[C@H]2O[C@@H](n3ccc(=O)[nH]c3=O)[C@H](O)[C@@H]2O)P(=O)(O)O)c1 (stereo in doubt; 28e-(l))	20.3
O=C(NC[C@H]1O[C@@H](n2ccc(=O)[nH]c2=O)[C@H](O)[C@@H]1O)OC(c1ccc(OC2CCCC2)cc1)P(=O)(O)O (stereo in doubt; 28i-(l))	11.5
O=C(NC[C@H]1O[C@@H](n2ccc(=O)[nH]c2=O)[C@H](O)[C@@H]1O)OC(c1cc2ccccc2s1)P(=O)([O-])[O-].[Na+].[Na+] (stereo in doubt; 28k-(s))	8.5
O=C(NC[C@H]1O[C@@H](n2ccc(=O)[nH]c2=O)[C@H](O)[C@@H]1O)OC(c1cccc(F)c1)P(=O)([O-])[O-].[Na+].[Na+] (stereo in doubt; 28d-(s))	19.2
O=C(NC[C@H]1O[C@@H](n2ccc(=O)[nH]c2=O)[C@H](O)[C@@H]1O)OC(c1ccc(F)cc1)P(=O)([O-])[O-].[Na+].[Na+] (stereo in doubt; 28c-(s))	306
O=C(NC[C@H]1O[C@@H](n2ccc(=O)[nH]c2=O)[C@H](O)[C@@H]1O)OC(c1ccc(OC2CCCC2)cc1)P(=O)([O-])[O-].[Na+].[Na+] (stereo in doubt; 28i-(s))	55.5
O=C(NC[C@H]1O[C@@H](n2ccc(=O)[nH]c2=O)[C@H](O)[C@@H]1O)OC(c1ccc(F)cc1)P(=O)(O)O (stereo in doubt; 28c-(l))	1.1

molecular target: T2, Beta-galactoside alpha-2,6-sialyltransferase 1; test: Displacement of fluorescent probe from human ST6Gal-1 by fluorescence polarization assay; conditions: not given

Kd [µM]	SMILES
0.022	Nc1ccn([C@@H]2O[C@H](COP(=O)(O)O[C@@H](c3cccc(NC(=O)c4ccc(C(=O)O)c(-c5c6ccc(=O)cc-6oc6cc(O)ccc56)c4)c3)P(=O)(O)O)[C@@H](O)[C@H]2O)c(=O)n1
0.009	Nc1ccn([C@@H]2O[C@H](COP(=O)(O)O[C@H](c3cccc(NC(=O)c4ccc(C(=O)O)c(-c5c6ccc(=O)cc-6oc6cc(O)ccc56)c4)c3)P(=O)(O)O)[C@@H](O)[C@H]2O)c(=O)n1

molecular target: T1, Beta-galactoside alpha-2,6-sialyltransferase 1; test: Inhibition of rat liver ST6Gal-1 using […] measured up to 20 mins by HPLC analysis; conditions: not given

Ki [µM]	SMILES
0.07	Nc1ccn([C@@H]2O[C@H](COP(=O)(O)O[C@@H](c3cccc(Oc4ccccc4)c3)P(=O)(O)O)[C@@H](O)[C@H]2O)c(=O)n1
